Test results: ChEMBL document CHEMBL1129664, “Neuroactive polyamine wasp toxins: nuclear magnetic resonance spectroscopic analysis of the protolytic properties of philanthotoxin-343” (J Med Chem, 1996)

Experiments:
[1] = Macroscopic pKa value at 27 C, ionic strength 0.1 M; type: physicochemical
[2] = Macroscopic pKa value at 25 C, ionic strength 1 M; type: physicochemical
Method in brief: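 13C and 1H NMR titration in D2O, following chemical shifts against pD at 25 °C, ionic strength 1 M, with a 22 mM solution for the shift data. Carbons of the polyamine chain were assigned from shift data and total ionization shifts. Proton shifts were too small for quantitative analysis, so 1H titration curves were used only qualitatively.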

[3] = Macroscopic pKa value at 25 C, ionic strength 0.1 M; type: physicochemical

| SMILES | pKa ([1]; read-out: pK1) | pKa ([1]; read-out: pK2) | pKa ([1]; read-out: pK3) | pKa ([1]; read-out: pK4) | pKa ([2]; read-out: pK1) | pKa ([2]; read-out: pK2) | pKa ([2]; read-out: pK3) | pKa ([2]; read-out: pK4) | pKa ([3]; read-out: pK1) | pKa ([3]; read-out: pK2) | pKa ([3]; read-out: pK3) | pKa (physchem) |
| --- | --- | --- | --- | --- | --- | --- | --- | --- | --- | --- | --- | --- |
| NCCCCNCCCNCCCN | 7.59 | 9.24 | 10.5 | 11.1 |  |  |  |  |  |  |  |  |
| CCCC(=O)NC(Cc1ccc(O)cc1)C(=O)NCCCNCCCCNCCCN (stereo unspecified) |  |  |  |  | 8.5 | 9.5 | 10.4 | 11.4 |  |  |  |  |
| NCCCCNCCCN [SPERMIDINE] |  |  |  |  | 8.93 | 10.3 | 10.9 |  | 8.15 | 9.74 | 10.2 |  |
| NCCCNCCCCNCCCN [SPERMINE] |  |  |  |  | 8.69 | 9.31 | 10.7 | 10.8 | 7.91 | 8.68 | 10.2 | 10.6 |
| NCCCNCCCNCCCN [THERMINE] | 7.36 | 8.81 | 10.1 | 10.8 |  |  |  |  |  |  |  |  |
